In ChEMBL document CHEMBL1145127 (J Med Chem, 2003):

Legend:
[1] = target: cGMP-specific 3',5'-cyclic phosphodiesterase (Bos taurus, UniProt Q28156); assay: In vitro inhibitory activity against bovine phosphodiesterase 5
Rattus norvegicus [2] = species: Rattus norvegicus; assay: Effective concentration against rat aortic smooth muscle cell; assay type: functional
Method in brief: (§1)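 Rat aortic smooth muscle cells cultured in DMEM with 10% fetal calf serum at 37 °C, seeded at (2-5) × 10⁴ cells/well and used confluent after 3-5 days. Cells preincubated 30 min at 37 °C in PBS with inhibitor, then stimulated with atrial natriuretic factor (0.1 µM) 10 min. Intracellular cGMP extracted with 65% ethanol. Triplicate wells, DMSO ≤0.1%. EC50 taken as concentration giving half-maximal cGMP increase.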

Phosphodiesterase 3B = Phosphodiesterase 3B (Bos taurus, UniProt E1BN64); assay: Inhibition of bovine aorta PDE3 (Phosphodiesterase 3)
Rattus norvegicus [3] = species: Rattus norvegicus; assay: Increased intracellular cGMP concentration in rat aortic smooth cells (RSMC) using atrial natriuretic factor; assay type: functional, cell-based; settings: Aorta; method in brief: as §1
[4] = The total clearance time in plasma in rat was determined; assay type: ADME, organism-based
[5] = target: cGMP-dependent 3',5'-cyclic phosphodiesterase (Homo sapiens, UniProt O00408); assay: Inhibition of Human recombinant PDE2 (Phosphodiesterase 2)
[6] = Half life in rat; assay type: ADME, organism-based; settings: in vivo
[7] = Oral bioavailability in rat was determined; assay type: ADME, organism-based; settings: in vivo
Phosphodiesterase 1 = Phosphodiesterase 1 (Bos taurus, UniProt Q01061+P14100); assay: Inhibition of bovine aorta PDE1 (Phosphodiesterase 1); assay type: protein assay
Phosphodiesterase 6 = assay: Inhibition of bovine retina PDE6 (Phosphodiesterase 6); assay type: protein assay, Bos taurus
[8] = target: cGMP-specific 3',5'-cyclic phosphodiesterase (Bos taurus) (UniProt Q28156); assay: Inhibition of bovine PDE5 (Phosphodiesterase 5); settings: concentration not given here

Phosphodiesterase 3B, sequence (E1BN64 whole entry): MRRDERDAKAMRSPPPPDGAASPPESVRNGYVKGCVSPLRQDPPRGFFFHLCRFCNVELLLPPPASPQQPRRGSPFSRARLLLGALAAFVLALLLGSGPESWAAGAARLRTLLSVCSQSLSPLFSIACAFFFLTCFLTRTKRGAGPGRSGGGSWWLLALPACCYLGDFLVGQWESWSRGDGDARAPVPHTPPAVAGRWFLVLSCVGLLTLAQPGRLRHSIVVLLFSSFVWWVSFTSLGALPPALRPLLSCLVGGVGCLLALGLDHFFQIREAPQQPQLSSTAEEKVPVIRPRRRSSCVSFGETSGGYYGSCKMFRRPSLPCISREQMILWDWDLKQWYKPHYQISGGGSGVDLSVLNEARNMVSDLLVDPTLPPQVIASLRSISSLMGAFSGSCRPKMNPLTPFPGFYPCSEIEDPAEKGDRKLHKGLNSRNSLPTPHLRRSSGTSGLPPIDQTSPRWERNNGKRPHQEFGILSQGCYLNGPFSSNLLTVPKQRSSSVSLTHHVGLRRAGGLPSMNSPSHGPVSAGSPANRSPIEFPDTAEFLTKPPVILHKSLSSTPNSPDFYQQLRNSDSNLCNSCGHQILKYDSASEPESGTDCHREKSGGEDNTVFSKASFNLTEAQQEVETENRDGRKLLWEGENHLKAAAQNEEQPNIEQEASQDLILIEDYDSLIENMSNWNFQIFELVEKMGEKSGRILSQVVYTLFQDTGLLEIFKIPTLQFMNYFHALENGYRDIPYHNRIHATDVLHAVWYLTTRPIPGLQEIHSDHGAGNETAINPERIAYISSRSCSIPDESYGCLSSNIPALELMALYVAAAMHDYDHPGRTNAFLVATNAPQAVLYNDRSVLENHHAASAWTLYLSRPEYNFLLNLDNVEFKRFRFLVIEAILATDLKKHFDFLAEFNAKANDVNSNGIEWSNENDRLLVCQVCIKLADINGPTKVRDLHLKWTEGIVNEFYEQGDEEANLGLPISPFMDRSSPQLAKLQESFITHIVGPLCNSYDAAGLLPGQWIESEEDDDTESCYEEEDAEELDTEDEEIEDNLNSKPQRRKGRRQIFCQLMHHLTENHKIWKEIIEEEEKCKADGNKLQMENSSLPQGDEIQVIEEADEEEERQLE
cGMP-dependent 3',5'-cyclic phosphodiesterase, sequence (O00408 whole entry): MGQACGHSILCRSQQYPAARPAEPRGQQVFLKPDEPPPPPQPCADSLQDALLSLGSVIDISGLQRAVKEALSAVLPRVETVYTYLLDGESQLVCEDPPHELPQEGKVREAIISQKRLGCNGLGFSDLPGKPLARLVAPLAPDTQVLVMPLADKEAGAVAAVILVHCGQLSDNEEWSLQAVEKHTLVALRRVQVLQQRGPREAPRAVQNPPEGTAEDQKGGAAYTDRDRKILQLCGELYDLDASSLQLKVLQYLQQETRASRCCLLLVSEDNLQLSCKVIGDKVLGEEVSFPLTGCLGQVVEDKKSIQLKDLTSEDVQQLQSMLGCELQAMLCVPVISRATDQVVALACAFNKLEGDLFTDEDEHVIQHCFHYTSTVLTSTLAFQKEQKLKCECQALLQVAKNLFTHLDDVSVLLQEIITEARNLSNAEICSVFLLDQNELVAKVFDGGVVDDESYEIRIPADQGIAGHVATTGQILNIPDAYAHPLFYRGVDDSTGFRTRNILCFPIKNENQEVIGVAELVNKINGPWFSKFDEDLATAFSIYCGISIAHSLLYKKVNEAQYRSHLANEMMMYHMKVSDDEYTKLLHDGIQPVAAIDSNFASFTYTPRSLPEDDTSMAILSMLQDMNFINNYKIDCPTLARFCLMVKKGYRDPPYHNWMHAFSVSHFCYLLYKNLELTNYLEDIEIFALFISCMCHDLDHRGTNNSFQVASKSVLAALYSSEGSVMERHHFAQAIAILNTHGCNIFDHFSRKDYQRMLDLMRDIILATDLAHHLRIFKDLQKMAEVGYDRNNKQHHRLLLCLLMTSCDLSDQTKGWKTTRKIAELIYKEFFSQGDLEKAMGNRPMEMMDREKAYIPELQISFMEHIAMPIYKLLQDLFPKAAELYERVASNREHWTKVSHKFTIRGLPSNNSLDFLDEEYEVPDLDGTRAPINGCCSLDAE

Compound `CCCCN1CC(=O)N2[C@H](c3ccc4c(c3)OCO4)c3[nH]c4ccccc4c3C[C@@H]2C1=O` (stereo in doubt; 13) has an IC50 [1] of 3 nM and an EC50 (Rattus norvegicus [2]; Rattus norvegicus) of 1000 nM.
For `CCCc1nn(C)c2c(=O)[nH]c(-c3cc(S(=O)(=O)N4CCN(C)CC4)ccc3OCC)nc12`, the IC50 (Phosphodiesterase 3B) was 9200 nM.
Work on `CCCCN1C(=O)[C@H]2Cc3c([nH]c4ccccc34)C(c3ccc(OC)cc3)N2C1=O` (some centres not stated) yielded an EC50 (Rattus norvegicus [3]) of 700 nM.
With `CN1C[C@H]2Cc3c([nH]c4ccccc34)[C@@H](c3ccc4c(c3)OCO4)N2C1=O` the IC50 [1] was 60 nM and the EC50 (Rattus norvegicus [2]; Rattus norvegicus) was > 10000 nM.
In the case of `CN1CC(=O)N2[C@H](c3ccc4c(c3)OCO4)c3[nH]c4ccccc4c3C[C@@H]2C1=O` (stereo in doubt), the EC50 (Rattus norvegicus [2]) is reported as 500 nM.
Compound `CCCCN1CC(=O)N2C(c3ccc(C#N)cc3)c3[nH]c4ccccc4c3C[C@@H]2C1=O` (some centres not stated) has an IC50 [1] of 758 nM.
In the case of `CCCCN1CC(=O)N2C(c3ccc(Cl)cc3)c3[nH]c4ccccc4c3C[C@@H]2C1=O` (some centres not stated), the IC50 [1] is reported as 15 nM and the EC50 (Rattus norvegicus [2]; Rattus norvegicus) is reported as > 10000 nM.
`COc1ccc(C2c3[nH]c4ccccc4c3C[C@@H]3C(=O)N(C)C(=O)N23)cc1` (some centres not stated) gave an IC50 [1] of 10 nM and an EC50 (Rattus norvegicus [2]; Rattus norvegicus) of 1000 nM.
Compound `CC(C)N1CC(=O)N2[C@H](c3ccc4c(c3)OCO4)c3[nH]c4ccccc4c3C[C@@H]2C1=O` (stereo in doubt) has an IC50 [1] of 6 nM and an EC50 (Rattus norvegicus [2]) of 500 nM.
For `CCN1CC(=O)N2[C@H](c3ccc(OC)cc3)c3[nH]c4ccccc4c3C[C@@H]2C1=O`, the EC50 (Rattus norvegicus [2]; Rattus norvegicus) was 500 nM.
In the case of `O=C1NCC(=O)N2[C@H](c3ccc4c(c3)OCO4)c3[nH]c4ccccc4c3C[C@H]12` (stereo in doubt; 16) [NORTADALAFIL], the IC50 [1] is reported as 11 nM and the EC50 (Rattus norvegicus [2]; Rattus norvegicus) is reported as 300 nM.
For `O=C1[C@H]2Cc3c([nH]c4ccccc34)C(c3ccc4c(c3)OCO4)N2C(=O)N1Cc1ccccc1` (some centres not stated), the IC50 [1] was 6 nM and the EC50 (Rattus norvegicus [2]; Rattus norvegicus) was 3000 nM.
Compound `CCCCN1CC(=O)N2[C@H](c3ccc4c(c3)OCO4)c3[nH]c4ccccc4c3C[C@@H]2C1=O` (stereo in doubt) has an IC50 [1] of 5 nM and an EC50 (Rattus norvegicus [2]) of 600 nM.
For `CN1CC(=O)N2[C@H](c3ccc4c(c3)OCO4)c3[nH]c4ccccc4c3C[C@@H]2C1=O` (stereo in doubt; 12a), the clearance [4] was 5.1 mL/min/kg, the IC50 [5] was > 10000 nM and the IC50 (Phosphodiesterase 3B) was > 10000 nM. The half-life [6] was 2.4 h, the bioavailability [7] was 63% and the EC50 (Rattus norvegicus [2]) was 150 nM. For the same compound, the IC50 (Phosphodiesterase 1) was > 10000 nM and the IC50 (Phosphodiesterase 6) was 5100 nM.
In the case of `CCCCN1CC(=O)N2C(c3ccccc3)c3[nH]c4ccccc4c3C[C@@H]2C1=O` (some centres not stated), the IC50 [1] is reported as 91 nM and the EC50 (Rattus norvegicus [2]; Rattus norvegicus) is reported as > 10000 nM.
`Cc1ccc([C@@H]2c3[nH]c4ccccc4c3C[C@@H]3C(=O)N(CC4CC4)CC(=O)N23)cc1` gave an IC50 [1] of 23 nM and an EC50 (Rattus norvegicus [2]; Rattus norvegicus) of 600 nM.
With `COc1ccc([C@H]2c3[nH]c4ccccc4c3C[C@@H]3C(=O)N(Cc4ccccc4)CN23)cc1` the IC50 [1] was 60 nM and the EC50 (Rattus norvegicus [2]; Rattus norvegicus) was > 10000 nM.
For `CCCCN1CC(=O)N2C(c3ccc(OC)cc3)c3[nH]c4ccccc4c3C[C@@H]2C1=O` (some centres not stated), the IC50 [1] was 70 nM and the EC50 (Rattus norvegicus [2]; Rattus norvegicus) was > 10000 nM.
For `COc1ccc(C2c3[nH]c4ccccc4c3C[C@@H]3C(=O)N(Cc4ccccc4)C(=O)N23)cc1` (some centres not stated), the IC50 [1] was 18 nM and the EC50 (Rattus norvegicus [2]; Rattus norvegicus) was > 10000 nM.
In the case of `COc1ccc([C@@H]2c3[nH]c4ccccc4c3C[C@@H]3C(=O)N(C)CC(=O)N23)cc1`, the IC50 [1] is reported as 41 nM and the EC50 (Rattus norvegicus [2]; Rattus norvegicus) is reported as 200 nM.
With `CCCCN1CC(=O)N2C(c3ccc4c(c3)OCO4)c3[nH]c4ccccc4c3C[C@@H]2C1=O` (single isomer, unassigned) the IC50 [1] was 138 nM and the EC50 (Rattus norvegicus [2]; Rattus norvegicus) was 3500 nM.
In the case of `CC(C)N1CC(=O)N2[C@H](c3ccc4c(c3)OCO4)c3[nH]c4ccccc4c3C[C@@H]2C1=O` (stereo in doubt; 14), the IC50 [1] is reported as 8 nM and the EC50 (Rattus norvegicus [2]) is reported as 150 nM.
`CCCCN1CC(=O)N2[C@H](c3ccc(OC)cc3)c3[nH]c4ccccc4c3C[C@@H]2C1=O` showed an IC50 [1] of 5 nM and an EC50 (Rattus norvegicus [2]; Rattus norvegicus) of 1500 nM.
`CCCCN1CC(=O)N2C(c3ccc(OC)c(OC)c3)c3[nH]c4ccccc4c3C[C@@H]2C1=O` (some centres not stated) showed an inhibition [8] of 62%.
In the case of `CCCCN1C[C@H]2Cc3c([nH]c4ccccc34)[C@@H](c3ccc(OC)cc3)N2C1`, the IC50 [1] is reported as > 10000 nM.
Compound `O=C1[C@H]2Cc3c([nH]c4ccccc34)[C@@H](c3ccc4c(c3)OCO4)N2C(=O)CN1C1CCCCC1` has an IC50 [1] of 5 nM and an EC50 (Rattus norvegicus [2]; Rattus norvegicus) of 300 nM.
With `CCCCN1C(=O)C2Cc3c([nH]c4ccccc34)C(c3ccc(OC)cc3)N2C1=O` (configuration not stated) the EC50 (Rattus norvegicus [2]; Rattus norvegicus) was 1000 nM.
Compound `O=C1NCC(=O)N2[C@H](c3ccc4c(c3)OCO4)c3[nH]c4ccccc4c3C[C@H]12` (stereo in doubt) [NORTADALAFIL] has an IC50 [1] of 12 nM and an EC50 (Rattus norvegicus [2]) of 600 nM.
For `COc1ccc([C@@H]2c3[nH]c4ccccc4c3C[C@@H]3C(=O)N(C4CCCC4)CC(=O)N23)cc1`, the IC50 [1] was 17 nM and the EC50 (Rattus norvegicus [2]; Rattus norvegicus) was 200 nM.
With `CCCCN1CC(=O)N2C(c3ccc(C)cc3)c3[nH]c4ccccc4c3C[C@@H]2C1=O` (some centres not stated) the IC50 [1] was 26 nM and the EC50 (Rattus norvegicus [2]; Rattus norvegicus) was 350 nM.
`O=C1[C@H]2Cc3c([nH]c4ccccc34)[C@@H](c3ccc4c(c3)OCO4)N2C(=O)CN1Cc1ccccc1` showed an IC50 [1] of 3 nM and an EC50 (Rattus norvegicus [2]; Rattus norvegicus) of 800 nM.
With `COc1ccc([C@@H]2c3[nH]c4ccccc4c3C[C@@H]3C(=O)N(CC4CC4)CC(=O)N23)cc1` the IC50 [1] was 6 nM and the EC50 (Rattus norvegicus [2]; Rattus norvegicus) was 500 nM.
